Data reported in ChEMBL document CHEMBL1155449, “Peptide HIV-1 integrase inhibitors from HIV-1 gene products” (J Med Chem, 2010).
pIC50: −log10 of the molar value. Active and inactive are the calls of the source. The rule behind the calls is not given here. Where a SMILES comes first, the peptide text is derived from it.

Key:
[1] = tested on: MT4; assay: Cytotoxicity against human MT4 cells assessed as firefly luciferase activity at 1 to 100 uM after 6 to 7 days by chemiluminescence assay; type: cell-based; conditions: mt4, 100 µM
How it was run: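 1×10^3 MT-4 Luc cells constitutively expressing luciferase were exposed to varying peptide concentrations in the HIV-1 HXB2 (ca. 0.2-10 ng p24) infection format. Cells lysed after 6-7 d and luciferase measured by chemiluminescence. Cytotoxicity is read as loss of luciferase signal.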

[2] = target: T1, Human immunodeficiency virus type 1 integrase (Human immunodeficiency virus 1, UniProt Q7ZJM1); assay: Inhibition of HIV1 integrase strand transfer activity after 1 hr by densitometric analysis
T1 sequence (Q7ZJM1 whole entry): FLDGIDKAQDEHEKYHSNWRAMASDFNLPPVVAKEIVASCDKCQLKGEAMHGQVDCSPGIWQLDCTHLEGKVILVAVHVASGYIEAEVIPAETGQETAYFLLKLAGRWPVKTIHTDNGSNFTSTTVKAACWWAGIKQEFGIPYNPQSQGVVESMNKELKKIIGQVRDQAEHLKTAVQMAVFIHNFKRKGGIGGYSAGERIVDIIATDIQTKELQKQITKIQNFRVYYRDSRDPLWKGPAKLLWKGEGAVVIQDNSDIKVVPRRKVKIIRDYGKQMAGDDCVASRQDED

[3] = target: T1, Human immunodeficiency virus type 1 integrase; assay: Inhibition of HIV1 integrase 3'-end processing activity after 1 hr by densitometric analysis
[4] = tested on: Human immunodeficiency virus 1; assay: Antiviral activity against HIV1 HXB2 infected in human MT4 cells assessed as firefly luciferase activity at 20 uM after 6 to 7 days by chemiluminescence assay; type: functional, organism-based
How it was run: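 MT-4 Luc cells (constitutively high luciferase; HIV-1-induced cell death lowers signal), 1×10^3 cells per well, infected with HIV-1 HXB2 (ca. 0.2-10 ng p24) with varying peptide concentrations present. Lysed 6-7 d post-infection; luciferase read by chemiluminescence. Protection from HIV-1-induced death keeps signal high, and a fall in signal also serves as the cytotoxicity read-out.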

[5] = target: Human immunodeficiency virus type 1 reverse transcriptase (Human immunodeficiency virus 1, UniProt Q72547); assay: Inhibition of HIV1 reverse transcriptase-associated ribonuclease H activity by fluorescence assay
[6] = Selectivity index, ratio of cytotoxicity against human MT4 cells to antiviral activity against HIV1 JRCSF infected in CD4/CCR5-expressing human NP2 cells; type: toxicity, cell-based; conditions: read-out: Selectivity Index
[7] = tested on: Human immunodeficiency virus 1; assay: Antiviral activity against HIV1 JRCSF infected in CD4/CCR5-expressing human NP2 cells assessed as inhibition of viral p24 antigen production at 0.8 uM measured on day 4 post viral infection by ELISA; type: functional; conditions: Human immunodeficiency virus 1, JRCSF ISOLATE, NP2, 96 h
How it was run: (§1)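 1×10^5 NP2-CD4-CCR5 cells incubated 30 min at room temperature with HIV-1 JR-CSF supernatant (ca. 0.2-50 ng p24), washed and cultured with varying peptide concentrations. Supernatant p24 measured by ELISA on day 4 post-infection.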

[8] = tested on: Human immunodeficiency virus 1; assay: Antiviral activity against HIV1 HXB2 infected in CD4/CXCR4-expressing human NP2 cells assessed as generation of viral DNA at late stage of reverse transcription at 0.5 uM measured on day 2 post viral infection by quantitative RT-PCR analysis relative to control; type: functional
How it was run: (§2)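 NP2-CD4-CXCR4 cells infected with HIV-1 HXB2 with or without 0.5 μM peptide (DMSO control). Genomic DNA extracted day 2 post-infection. Viral DNA quantified by real-time PCR for strong-stop DNA, late reverse-transcription products, Alu-LTR (integrated) and 2-LTR (end-joined) products. Each is expressed as % of the DMSO-treated control.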

[9] = target: Human immunodeficiency virus type 1 integrase (Human immunodeficiency virus 1) (UniProt Q7ZJM1); assay: Inhibition of HIV1 HXB2 integrase-mediated integrate viral genome production in CD4/CXCR4-expressing human NP2 cells assessed as production of integrate viral genome at 0.5 uM measured on day 2 post viral infection by quantitative RT-PCR analysis; type: cell-based; parameters: scale not given: the % may be the effect or the level left; how it was run: as §2
Chain of Human immunodeficiency virus type 1 integrase (Human immunodeficiency virus 1) (Q7ZJM1 as listed by the source): as the sequence (Q7ZJM1 whole entry) above

[10] = tested on: Human immunodeficiency virus 1; assay: Antiviral activity against HIV1 JRCSF infected in CD4/CCR5-expressing human NP2 cells assessed as inhibition of viral p24 antigen production measured on day 4 post viral infection by ELISA; type: functional, organism-based; conditions: JRCSF ISOLATE; how it was run: as §1
[11] = tested on: Human immunodeficiency virus 1; assay: Antiviral activity against HIV1 HXB2 infected in human MT4 cells assessed as inhibition of viral p24 antigen production at 0.5 uM measured on day 4 post viral infection by ELISA; type: functional, organism-based
How it was run: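 1×10^5 MT-4 cells incubated 30 min at room temperature with HIV-1 HXB2 supernatant (ca. 0.2-50 ng p24), washed and cultured with 0.5 μM peptide or without. Supernatants collected at several time points for p24 ELISA, with cells passaged as needed.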

[12] = tested on: Human immunodeficiency virus 1; assay: Antiviral activity against HIV1 HXB2 infected in CD4/CXCR4-expressing human NP2 cells assessed as total genome of infected virus at 0.5 uM measured on day 2 post viral infection by quantitative RT-PCR analysis relative to control; type: functional; how it was run: as §2
[13] = tested on: Human immunodeficiency virus 1; assay: Antiviral activity against HIV1 HXB2 infected in CD4/CXCR4-expressing human NP2 cells assessed as host cellular enzyme catalyzed end-joined viral genome production at 0.5 uM measured on day 2 post viral infection by quantitative RT-PCR analysis relative to control; type: functional; how it was run: as §2

For `CC[C@H](C)[C@H](NC(=O)[C@H](C)NC(=O)[C@H](CCC(=O)O)NC(C)=O)C(=O)N[C@H](C(=O)N[C@@H](CCCNC(=N)N)C(=O)N[C@H](C(=O)N[C@@H](CC(C)C)C(=O)N[C@@H](CCC(N)=O)C(=O)N[C@@H](CCC(N)=O)C(=O)N[C@@H](CC(C)C)C(=O)N[C@@H](CC(C)C)C(=O)N[C@@H](Cc1ccccc1)C(=O)N[C@H](C(=O)N[C@@H](Cc1cnc[nH]1)C(=O)N[C@@H](Cc1ccccc1)C(=O)N[C@@H](CCCNC(=N)N)C(=O)N[C@H](C(=O)NCC(=O)N[C@@H](CCCNC(=N)N)C(=O)N[C@@H](CCCNC(=N)N)C(=O)N[C@@H](CCCNC(=N)N)C(=O)N[C@@H](CCCNC(=N)N)C(=O)N[C@@H](CCCNC(=N)N)C(=O)N[C@@H](CCCNC(=N)N)C(=O)N[C@@H](CCCNC(=N)N)C(=O)N[C@@H](CCCNC(=N)N)C(N)=O)[C@@H](C)CC)[C@@H](C)CC)[C@@H](C)CC)[C@@H](C)CC`, which Activity [1] is on record?
Its Activity is “Non-toxic”.

What about the pIC50 [2] of the same compound?
Its pIC50 is 8.30.

And the pIC50 [3]?
The pIC50 was 8.22.

And the Activity [4]?
The Activity was “Active”.

What about the pIC50 [5] of the same compound?
The pIC50 was under 6.30.

For `CC[C@H](C)[C@H](NC(C)=O)C(=O)N[C@@H](Cc1cnc[nH]1)C(=O)N[C@@H](Cc1ccccc1)C(=O)N[C@@H](CCCNC(=N)N)C(=O)N[C@H](C(=O)NCC(=O)N[C@@H](CCCNC(=N)N)C(=O)N[C@@H](CCCNC(=N)N)C(=O)N[C@@H](CCCNC(=N)N)C(=O)N[C@@H](CCCNC(=N)N)C(=O)N[C@@H](CCCNC(=N)N)C(=O)N[C@@H](CCCNC(=N)N)C(=O)N[C@@H](CCCNC(=N)N)C(=O)N[C@@H](CCCNC(=N)N)C(N)=O)[C@@H](C)CC` (Ac-IHFRIGRRRRRRRR-NH2), which Activity [1] is on record?
The Activity was “Non-toxic”.

What about the Activity [4] of the same compound?
The Activity was “inactive”.

Which Activity [1] does the source give for `CC(=O)N[C@@H](CC(C)C)C(=O)N[C@@H](CCC(N)=O)C(=O)N[C@@H](CCC(N)=O)C(=O)N[C@@H](CC(C)C)C(=O)N[C@@H](CC(C)C)C(=O)N[C@@H](Cc1ccccc1)C(=O)N[C@@H](CCCNC(=N)N)C(=O)N[C@@H](CCCNC(=N)N)C(=O)N[C@@H](CCCNC(=N)N)C(=O)N[C@@H](CCCNC(=N)N)C(=O)N[C@@H](CCCNC(=N)N)C(=O)N[C@@H](CCCNC(=N)N)C(=O)N[C@@H](CCCNC(=N)N)C(=O)N[C@@H](CCCNC(=N)N)C(N)=O` (Ac-LQQLLFRRRRRRRR-NH2) here?
The Activity was “Non-toxic”.

Which selectivity ratio [6] does the source give for `CC[C@H](C)[C@H](NC(=O)[C@H](CCCNC(=N)N)NC(=O)[C@H](Cc1ccccc1)NC(=O)[C@H](Cc1cnc[nH]1)NC(=O)[C@@H](NC(=O)[C@H](Cc1ccccc1)NC(=O)[C@H](CC(C)C)NC(=O)[C@H](CC(C)C)NC(=O)[C@H](CCC(N)=O)NC(=O)[C@H](CCC(N)=O)NC(=O)[C@H](CC(C)C)NC(C)=O)[C@@H](C)CC)C(=O)NCC(=O)N[C@@H](CCCNC(=N)N)C(=O)N[C@@H](CCCNC(=N)N)C(=O)N[C@@H](CCCNC(=N)N)C(=O)N[C@@H](CCCNC(=N)N)C(=O)N[C@@H](CCCNC(=N)N)C(=O)N[C@@H](CCCNC(=N)N)C(=O)N[C@@H](CCCNC(=N)N)C(=O)N[C@@H](CCCNC(=N)N)C(N)=O` here?
Its selectivity ratio is 10.

What about the Activity [1] of the same compound?
The Activity was “Non-toxic”.

What about the inhibition at 0.8 µM [7] of the same compound?
The inhibition at 0.8 µM was 50%.

What about the Activity [8] of the same compound?
The Activity was 84.4%.

What about the Activity [9] of the same compound?
Its Activity is 15.8%.

What about the inhibition [10] of the same compound?
The inhibition was “Dose-dependent effect”.

And the pIC50 [2]?
Its pIC50 is 8.40.

And the inhibition [11]?
Its inhibition is “Active”.

And the pIC50 [3]?
The pIC50 was 8.10.

And the Activity [12]?
Its Activity is 139.7%.

What about the pIC50 [5] of the same compound?
The pIC50 was under 6.30.

What about the Activity [13] of the same compound?
The Activity was 779.8%.
